Assay results taken from ChEMBL document CHEMBL1156340 (J Med Chem, 2010).
Converted amounts (≈) assume the structure as drawn.

What was measured:
[1] = Plasma clearance in BALB/c mouse at 6 mg/kg, iv; assay type: ADME, organism-based; parameters: dose 6 mg/kg, route intravenous
Procedure, shortened: (§1)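 Single-dose plasma pharmacokinetics with at least 3 animals per study. Tmax comes from oral dosing, and clearance and Vss from the parenteral arm. In rat that arm was given intra-arterially; in mouse, dog and monkey it was intravenous. Bioavailability is absolute, comparing the oral and parenteral arms.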

[2] = Volume of distribution at steady state in BALB/c mouse at 6 mg/kg, iv; assay type: ADME, organism-based; parameters: dose 6 mg/kg, route intravenous; details: in vivo, read-out: Vdss; procedure, shortened: as §1
[3] = Half life in BALB/c mouse at 6 mg/kg, iv; assay type: ADME, organism-based; parameters: dose 6 mg/kg, route intravenous; details: in vivo
Procedure, shortened: (§2)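 Single-dose pharmacokinetics in each species by oral and intravenous routes; the rat intravenous arm was given intra-arterially. n ≥ 3 per study. Mouse exposure is reported as AUC0-8h.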

[4] = Tmax in BALB/c mouse at 12 mg/kg, po; assay type: ADME, organism-based; parameters: dose 12 mg/kg, route oral; details: in vivo; procedure, shortened: as §1
[5] = Cmax in BALB/c mouse at 12 mg/kg, po; assay type: ADME, organism-based; parameters: dose 12 mg/kg, route oral; details: in vivo; procedure, shortened: as §2
[6] = Oral bioavailability in BALB/c mouse at 12 mg/kg; assay type: ADME, organism-based; details: in vivo; procedure, shortened: as §2
[7] = AUC in Sprague-Dawley rat at 5 mg/kg, ia; assay type: ADME, organism-based; parameters: dose 5 mg/kg, route intra-arterial; details: plasma
Procedure, shortened: (§3)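 Single-dose pharmacokinetic study with at least 3 animals per study; the ia route is intra-arterial administration.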

[8] = Plasma clearance in Sprague-Dawley rat at 5 mg/kg, ia; assay type: ADME, organism-based; parameters: dose 5 mg/kg, route intra-arterial; procedure, shortened: as §1
[9] = Volume of distribution at steady state in Sprague-Dawley rat at 5 mg/kg, ia; assay type: ADME, organism-based; parameters: dose 5 mg/kg, route intra-arterial; details: in vivo, read-out: Vdss; procedure, shortened: as §1
[10] = Half life in Sprague-Dawley rat at 5 mg/kg, ia; assay type: ADME, organism-based; parameters: dose 5 mg/kg, route intra-arterial; details: in vivo; procedure, shortened: as §2
[11] = Tmax in Sprague-Dawley rat at 10 mg/kg, po; assay type: ADME, organism-based; parameters: dose 10 mg/kg, route oral; details: in vivo; procedure, shortened: as §1
[12] = Cmax in Sprague-Dawley rat at 10 mg/kg, po; assay type: ADME, organism-based; parameters: dose 10 mg/kg, route oral; details: in vivo; procedure, shortened: as §2
[13] = AUC in Sprague-Dawley rat at 10 mg/kg, po; assay type: ADME, organism-based; parameters: dose 10 mg/kg, route oral; details: plasma; procedure, shortened: as §3
[14] = Oral bioavailability in Sprague-Dawley rat at 10 mg/kg; assay type: ADME, organism-based; details: in vivo; procedure, shortened: as §1
[15] = AUC in dog at 1 mg/kg, iv; assay type: ADME, organism-based, Canis lupus familiaris; parameters: dose 1 mg/kg, route intravenous; details: plasma; procedure, shortened: as §3
[16] = Plasma clearance in dog at 1 mg/kg, iv; assay type: ADME, organism-based, Canis lupus familiaris; parameters: dose 1 mg/kg, route intravenous; procedure, shortened: as §1
[17] = Volume of distribution at steady state in dog at 1 mg/kg, iv; assay type: ADME, organism-based, Canis lupus familiaris; parameters: dose 1 mg/kg, route intravenous; details: in vivo, read-out: Vdss; procedure, shortened: as §1
[18] = Half life in dog at 1 mg/kg, iv; assay type: ADME, organism-based, Canis lupus familiaris; parameters: dose 1 mg/kg, route intravenous; details: in vivo; procedure, shortened: as §2
[19] = Tmax in dog at 2 mg/kg, po; assay type: ADME, organism-based, Canis lupus familiaris; parameters: dose 2 mg/kg, route oral; details: in vivo; procedure, shortened: as §1
[20] = Cmax in dog at 2 mg/kg, po; assay type: ADME, organism-based, Canis lupus familiaris; parameters: dose 2 mg/kg, route oral; details: in vivo; procedure, shortened: as §2
[21] = AUC in dog at 2 mg/kg, po; assay type: ADME, organism-based, Canis lupus familiaris; parameters: dose 2 mg/kg, route oral; details: plasma; procedure, shortened: as §3
[22] = Oral bioavailability in dog at 2 mg/kg, po; assay type: ADME, organism-based, Canis lupus familiaris; details: in vivo; procedure, shortened: as §1
[23] = AUC in cynomolgus monkey at 1 mg/kg, iv; assay type: ADME, organism-based, Macaca fascicularis; parameters: dose 1 mg/kg, route intravenous; details: plasma; procedure, shortened: as §3
[24] = Plasma clearance in cynomolgus monkey at 1 mg/kg, iv; assay type: ADME, organism-based, Macaca fascicularis; parameters: dose 1 mg/kg, route intravenous; procedure, shortened: as §1
[25] = Volume of distribution at steady state in cynomolgus monkey at 1 mg/kg, iv; assay type: ADME, organism-based, Macaca fascicularis; parameters: dose 1 mg/kg, route intravenous; details: in vivo, read-out: Vdss; procedure, shortened: as §1
[26] = Half life in cynomolgus monkey at 1 mg/kg, iv; assay type: ADME, organism-based, Macaca fascicularis; parameters: dose 1 mg/kg, route intravenous; details: in vivo; procedure, shortened: as §2
[27] = Tmax in cynomolgus monkey at 2 mg/kg, po; assay type: ADME, organism-based, Macaca fascicularis; parameters: dose 2 mg/kg, route oral; details: in vivo; procedure, shortened: as §1
[28] = Cmax in cynomolgus monkey at 2 mg/kg, po; assay type: ADME, organism-based, Macaca fascicularis; parameters: dose 2 mg/kg, route oral; details: in vivo; procedure, shortened: as §2
[29] = AUC in cynomolgus monkey at 2 mg/kg, po; assay type: ADME, organism-based, Macaca fascicularis; parameters: dose 2 mg/kg, route oral; details: plasma; procedure, shortened: as §3
[30] = Oral bioavailability in cynomolgus monkey at 2 mg/kg, po; assay type: ADME, organism-based, Macaca fascicularis; details: in vivo; procedure, shortened: as §1
[31] = Crystalline aqueous solubility at pH 6.5; assay type: physicochemical; details: aqueous solution
[32] = Crystalline aqueous solubility at pH 7.9; assay type: physicochemical; details: aqueous solution
[33] = Metabolic stability in mouse liver microsomes assessed as glutathione conjugate at 30 uM in presence of glutathione; assay type: ADME, Microsome
Procedure, shortened: (§4)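 Liver microsomes (mouse, rat or human) were fortified with 5 mM glutathione and incubated with 30 μM compound, then screened for glutathione conjugates.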

Liver microsomes [34] = test: Metabolic stability in rat liver microsomes assessed as glutathione conjugate at 30 uM in presence of glutathione; assay type: ADME, Microsome; procedure, shortened: as §4
Liver microsomes [35] = test: Metabolic stability in human liver microsomes assessed as glutathione conjugate at 30 uM in presence of glutathione; assay type: ADME, Microsome; procedure, shortened: as §4
[36] = AUC (0 to 8 h) in BALB/c mouse at 6 mg/kg, iv; details: plasma
[37] = AUC (0 to 8 h) in BALB/c mouse at 12 mg/kg, po; details: plasma

COC(=O)N(CC(=O)O)Cc1cccc(OCc2nc(-c3ccc(Cl)cc3)oc2C)c1
clearance [1]: 10.8 mL/min/kg
Vd [2]: 1.3 L/kg
half-life [3]: 3 h
Tmax [4]: 0.25 h
Cmax [5]: 23.8 µM
bioavailability [6]: 88%
AUC [7]: 48 µM·h
clearance [8]: 4.3 mL/min/kg
Vd [9]: 0.7 L/kg
half-life [10]: 3.2 h
Tmax [11]: 0.4 h
Cmax [12]: 43 µM
AUC [13]: 88 µM·h
bioavailability [14]: 91%
AUC [15]: 3.9 µM·h
clearance [16]: 9.5 mL/min/kg
Vd [17]: 1.8 L/kg
half-life [18]: 7.9 h
Tmax [19]: 0.9 h
Cmax [20]: 1 µM
AUC [21]: 4.5 µM·h
bioavailability [22]: 58%
AUC [23]: 5.8 µM·h
clearance [24]: 8.9 mL/min/kg
Vd [25]: 3.5 L/kg
half-life [26]: 11.9 h
Tmax [27]: 0.8 h
Cmax [28]: 1.9 µM
AUC [29]: 8.5 µM·h
bioavailability [30]: 75%
solubility thermodynamic [31]: 280 µg/mL (≈ 629 µM)
solubility thermodynamic [32]: > 4000 µg/mL
Stability [33]: Stable
Stability (Liver microsomes [34]): Stable
Stability (Liver microsomes [35]): Stable
AUC(0-8h) [36]: 19.3 µM·h
AUC(0-8h) [37]: 33.9 µM·h
